The record followed here is ChEMBL document CHEMBL1122414, “Anilides related to substituted benzamides. Potential antipsychotic activity of N-(4-amino-5-chloro-2-methoxyphenyl)-1-(phenylmethyl)-4-piperidinecarboxamide” (1983).

Structures are written as SMILES.

One assay relates to Mus musculus. In words: Antagonistic activity against apomorphine induced climbing in CD-1 mice, after oral administration.
Settings: not given
In kind it is functional. The procedure, abridged: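 Male CD-1 mice (20–25 g), usually four groups of five, dosed orally with graded doses or vehicle 30 min before submaximal apomorphine (1 mg/kg sc). Climbing scored 10, 20 and 30 min later (modified Protais method). ED50 with 95% confidence limits by Litchfield–Wilcoxon.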
`COc1cc(N)c(Cl)cc1NC(=O)C1CCN(Cc2ccccc2Cl)CC1` registered an ED50 greater than 4 mg/kg.
Still for that read-out and setting: to `CCC(CC)CN1CCC(C(=O)Nc2cc(Cl)c(N)cc2OC)CC1` belongs greater than 10 mg/kg.
Compound `COc1cc(N)c(Cl)cc1NC(=O)C1CCN(Cc2ccc(Cl)cc2)CC1` had an ED50 of 1.2 mg/kg.
With `COc1cc(N)c(Cl)cc1NC(=O)C1CCN(CC2CCCCCC2)CC1`, the ED50 is greater than 10 mg/kg.
The compound `COc1cc(N)c(Cl)cc1NC(=O)C1CCN(Cc2ccccc2F)CC1` returned an ED50 greater than 4 mg/kg.
Still for that read-out and setting: to `COc1ccc(CN2CCC(C(=O)Nc3cc(Cl)c(N)cc3OC)CC2)cc1` belongs 0.9 mg/kg; to `COc1cc(N)c(Cl)cc1NC(=O)C1CCN(C/C=C/c2ccccc2)CC1`, greater than 10 mg/kg.
The same measure, in the same setting: to `COc1cc(N)c(Cl)cc1NC(=O)C1CCN(CC2CC2)CC1` belongs greater than 10 mg/kg; to `COc1cc(N)c(Cl)cc1NC(=O)C1CCN(Cc2ccc(OCc3ccccc3)cc2)CC1`, greater than 4 mg/kg; to `CCOc1ccc(CN2CCC(C(=O)Nc3cc(Cl)c(N)cc3OC)CC2)cc1`, 6.3 mg/kg.
`COc1cc(N)c(Cl)cc1NC(=O)C1CCN(C2CCCC2)CC1` gave an ED50 greater than 10 mg/kg.
The same measure, in the same setting: to `CCCCCN1CCC(C(=O)Nc2cc(Cl)c(N)cc2OC)CC1` belongs greater than 10 mg/kg; to `CCN1CCC(C(=O)Nc2cc(Cl)c(N)cc2OC)CC1`, greater than 10 mg/kg; to `COc1cc(N)c(Cl)cc1NC(=O)C1CCN(CCc2ccccc2)CC1`, greater than 10 mg/kg.
Still for that read-out and setting: to `COc1cc(N)c(Cl)cc1NC(=O)C1CCN(Cc2ccc(F)cc2)CC1` belongs 0.6 mg/kg.
The compound `COc1cc(N)c(Cl)cc1NC(=O)C1CCN(Cc2ccc(C)c(C)c2)CC1` gave an ED50 greater than 8 mg/kg.
On the same count and under the same terms, to `COc1cc(N)c(Cl)cc1NC(=O)C1CCN(Cc2ccc(O)cc2)CC1` belongs greater than 8 mg/kg.
Same read-out and setting: to `COc1cccc(CN2CCC(C(=O)Nc3cc(Cl)c(N)cc3OC)CC2)c1` belongs greater than 4 mg/kg.
On the same count and under the same terms, to `COc1cc(N)c(Cl)cc1NC(=O)C1CCN(Cc2cccc(C)c2)CC1` belongs 2.4 mg/kg.
In the case of `CCCCN1CCC(C(=O)Nc2cc(Cl)c(N)cc2OC)CC1`, the ED50 is greater than 10 mg/kg.
Same read-out and setting: to `COc1cc(N)c(Cl)cc1NC(=O)C1CCN(Cc2ccc3c(c2)OCO3)CC1` belongs 4.3 mg/kg; to `CCCCCCCN1CCC(C(=O)Nc2cc(Cl)c(N)cc2OC)CC1`, greater than 10 mg/kg.
Still for that read-out and setting: to `CCCCCCN1CCC(C(=O)Nc2cc(Cl)c(N)cc2OC)CC1` belongs greater than 10 mg/kg; to `COc1cc(N)c(Cl)cc1C(=O)NC1CCN(Cc2ccccc2)CC1` [CLEBOPRIDE], 0.7 mg/kg; to `COc1cc(N)c(Cl)cc1NC(=O)C1CCN(Cc2ccccc2)CC1`, 0.5 mg/kg.
Regarding `COc1cc(N)c(Cl)cc1NC(=O)C1CCN(Cc2cccs2)CC1`, the Inhibition is 77%.
`COc1cc(N)c(Cl)cc1NC(=O)C1CCN(Cc2ccc([N+](=O)[O-])cc2)CC1` displayed an ED50 greater than 4 mg/kg.
The compound `CCCN1CCC(C(=O)Nc2cc(Cl)c(N)cc2OC)CC1` had an ED50 greater than 10 mg/kg.
Compound `COc1cc(N)c(Cl)cc1NC(=O)C1CCN(CC2CCCC2)CC1` had an ED50 greater than 10 mg/kg.
The same measure, in the same setting: to `COc1cc(N)c(Cl)cc1NC(=O)C1CCN(CC2CCCCC2)CC1` belongs 2.9 mg/kg; to `COc1cc(N)c(Cl)cc1NC(=O)C1CCN(CC2CCC2)CC1`, greater than 10 mg/kg.
Compound `COc1cc(N)c(Cl)cc1NC(=O)C1CCN(Cc2ccsc2)CC1` yielded an ED50 of 3.4 mg/kg.
Consider `COc1cc(N)c(Cl)cc1NC(=O)C1CCN(Cc2cccc(Cl)c2)CC1`, for which the ED50 was greater than 4 mg/kg.
Still for that read-out and setting: to `COc1cc(N)c(Cl)cc1NC(=O)C1CCN(Cc2cccc(C#N)c2)CC1` belongs greater than 4 mg/kg.

The next assay relates to Mus musculus. In words: Antagonistic activity against apomorphine induced climbing in CD-1 mice at 2 mg/kg after oral administration. In kind it is functional.
Settings: not given
The procedure, abridged: (§1)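 Male CD-1 mice (20–25 g), usually groups of five, given oral compound or vehicle 30 min before apomorphine 1 mg/kg sc. Climbing scored at 10, 20 and 30 min. Percent antagonism at the quoted dose.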
`COc1cc(N)c(Cl)cc1NC(=O)C1CCN(Cc2cccc(F)c2)CC1` registered an inhibition in vivo at 2 mg/kg of 58%.
Consider `COc1cc(N)c(Cl)cc1NC(=O)C1CCN(Cc2ccccc2C)CC1`, for which the inhibition in vivo at 2 mg/kg stood at 77%.

The subject of another assay is Mus musculus. The assay can be described thus: Percent antagonistic activity against apomorphine induced climbing in CD-1 mice at 0.5 mg/kg after oral administration. In kind it is functional.
Settings: not given
The method in brief:
as §1
The compound `COc1cc(N)c(Cl)cc1NC(=O)C1CCN(Cc2ccc(C)cc2)CC1` displayed an inhibition in vivo at 0.5 mg/kg of 50%.

The subject of another assay is Rattus norvegicus. In words: Increase in intragastric pressure after subcutaneous administration to Wistar rats.
Settings: not given
For the compound `COc1cc(N)c(Cl)cc1C(=O)NC1CCN(Cc2ccccc2)CC1` [CLEBOPRIDE], the lowest active dose came out at 1 mg/kg.

The next assay concerns Rattus norvegicus. The assay can be described thus: Evaluation of prolactin levels in Hooded Lister rats after subcutaneous administration. As to conditions: sc.
Compound `COc1cc(N)c(Cl)cc1C(=O)NC1CCN(Cc2ccccc2)CC1` [CLEBOPRIDE] returned an ED50 of 0.14 mg/kg.
Same read-out and setting: to `COc1cc(N)c(Cl)cc1NC(=O)C1CCN(Cc2ccccc2)CC1` belongs 0.5 mg/kg.

The test system of the next assay is Rattus norvegicus. In words: Increase in intragastric pressure after subcutaneous administration to Wistar rats; 5-50.
Settings: not given
`COc1cc(N)c(Cl)cc1NC(=O)C1CCN(Cc2ccccc2)CC1` yielded an ED50 greater than 50 mg/kg.

Another assay has as its system Rattus norvegicus. The assay can be described thus: Evaluation of HVA levels in striatum after subcutaneous administration to Hooded Lister rats. The note with it: sc.
Regarding `COc1cc(N)c(Cl)cc1C(=O)NC1CCN(Cc2ccccc2)CC1` [CLEBOPRIDE], it took a dose of 0.1 mg/kg to reach the 50% effect level (ED50).
Still for that read-out and setting: to `COc1cc(N)c(Cl)cc1NC(=O)C1CCN(Cc2ccccc2)CC1` belongs 0.4 mg/kg.

The next assay deals with Rattus norvegicus. In words: Evaluation of HVA levels in limbic system in Hooded Lister rats after subcutaneous administration. The note with it: sc.
Regarding `COc1cc(N)c(Cl)cc1C(=O)NC1CCN(Cc2ccccc2)CC1` [CLEBOPRIDE], the ED50 stood at 0.2 mg/kg.
Still for that read-out and setting: to `COc1cc(N)c(Cl)cc1NC(=O)C1CCN(Cc2ccccc2)CC1` belongs 0.5 mg/kg.

The next assay has as its system Rattus norvegicus. The assay can be described thus: Antagonism of amphetamine induced syereotyped behavior after intraperitoneal administration to CD rats. The note with it: ip.
With `COc1cc(N)c(Cl)cc1NC(=O)C1CCN(Cc2ccccc2)CC1`, the 50% effect level (ED50) was put at a dose of 0.25 mg/kg.

For the next assay, the system named is Rattus norvegicus. The assay can be described thus: Antagonistic activity against apomorphine induced delay in gastric emptying in Wistar rats, after subcutaneous administration. As to conditions: Stomach, sc.
`COc1cc(N)c(Cl)cc1C(=O)NC1CCN(Cc2ccccc2)CC1` [CLEBOPRIDE] yielded an ED50 of 0.11 mg/kg.
Same read-out and setting: to `COc1cc(N)c(Cl)cc1NC(=O)C1CCN(Cc2ccccc2)CC1` belongs greater than 50 mg/kg.
